What was measured:
[1] = Growth inhibition of human EKVX cells after 48 hrs by coulter counting analysis; format: functional
Method in brief: (§1)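 NCI five-dose screen at 0.01-100 µM, diluted from DMSO stocks in buffered saline (final DMSO <1%). Cells at 6×10^4 cells/ml in RPMI 1640 with 10% FBS, in duplicate wells, at 37 °C under 5% CO2 for 48 h. Cells diluted tenfold in saline and Coulter-counted. GI50, TGI and LC50 taken from log concentration-growth inhibition curves.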

[2] = Growth inhibition of human OVCAR3 cells after 48 hrs by coulter counting analysis; format: functional; settings: OVCAR-3, 48 h
Method in brief: (§2)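 Five-dose NCI-60 follow-up, 0.01–100 µM, made from DMSO stock in buffered saline (final DMSO <1%), in duplicate wells. Cells in RPMI 1640 with 10% FBS at 6×10^4 cells/ml, 37 °C, 5% CO2, 48 h. Cells diluted tenfold in saline, Coulter-counted and corrected for dilution. GI50, TGI and LC50 taken from log concentration–percent growth curves.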

[3] = system: KM12; test: Growth inhibition of human KM12 cells after 48 hrs by coulter counting analysis; format: functional; settings: KM12, 48 h; method in brief: as §1
[4] = system: U-251; test: Growth inhibition of human U251 cells after 48 hrs by coulter counting analysis; format: functional; settings: U-251, 48 h
Method in brief: (§3)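 NCI five-dose screen, 0.01-100 µM, from DMSO stocks diluted in buffer saline (final DMSO <1%). Cells grown in RPMI 1640 + 10% FBS, seeded at 6×10^4 cells/ml, in duplicate wells. Exposure 48 h at 37 °C, 5% CO2. Cells diluted 10-fold in saline and counted by Coulter counter. GI50 derived from log concentration–percent growth inhibition curves. Controls carried matching PBS/saline/DMSO.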

[5] = system: NCI-H23; test: Growth inhibition of human NCI-H23 cells after 48 hrs by coulter counting analysis; format: functional; settings: NCI-H23, 48 h; method in brief: as §2
[6] = system: SNB-19; test: Growth inhibition of human SNB19 cells after 48 hrs by coulter counting analysis; format: functional; settings: SNB-19, 48 h; method in brief: as §2
[7] = system: A498; test: Growth inhibition of human A498 cells after 48 hrs by coulter counting analysis; format: functional; settings: A498, 48 h; method in brief: as §1
[8] = system: NCI-H522; test: Growth inhibition of human NCI-H522 cells after 48 hrs by coulter counting analysis; format: functional; settings: NCI-H522, 48 h; method in brief: as §2
[9] = system: SK-MEL-28; test: Growth inhibition of human SK-MEL-28 cells after 48 hrs by coulter counting analysis; format: functional; settings: SK-MEL-28, 48 h; method in brief: as §2
[10] = system: SN12C; test: Growth inhibition of human SN12C cells after 48 hrs by coulter counting analysis; format: functional; method in brief: as §2
[11] = system: IGROV-1; test: Growth inhibition of human IGROV1 cells after 48 hrs by coulter counting analysis; format: functional; settings: IGROV-1, 48 h; method in brief: as §1
[12] = system: DU-145; test: Growth inhibition of human DU145 cells after 48 hrs by coulter counting analysis; format: functional; settings: DU-145, 48 h; method in brief: as §1
[13] = system: SK-MEL-2; test: Growth inhibition of human SK-MEL-2 cells after 48 hrs by coulter counting analysis; format: functional; settings: SK-MEL-2, 48 h; method in brief: as §2
[14] = molecular target: Cyclin-dependent kinase 4/cyclin D1 (Homo sapiens) (UniProt P11802+P24385); test: Inhibition of CDK4/Cyclin D1 (unknown origin) at 20 uM after 30 mins by scintillation counting analysis relative to control; format: protein-complex assay
Method in brief: (§4)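 Recombinant kinases, cloned, expressed and purified in-house. Radiometric ³³P-ATP assay with kinase at ~10-50 nM final and 1-5 µg peptide or protein substrate. Compound at 20 µM final, in duplicate. Reaction started by adding ATP, run 30 min at ambient temperature, then spotted on P81 phosphocellulose. Plates washed in 1% phosphoric acid and counted by scintillation. No-substrate blank subtracted. Result is mean % activity change versus DMSO control.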

[15] = Growth inhibition of human HCT15 cells after 48 hrs by coulter counting analysis; format: functional; settings: HCT-15, 48 h; method in brief: as §1
[16] = system: HCT-116; test: Growth inhibition of human HCT116 cells after 48 hrs by coulter counting analysis; format: functional; settings: HCT-116, 48 h; method in brief: as §1
[17] = system: CAKI-1; test: Growth inhibition of human CAKI-1 cells after 48 hrs by coulter counting analysis; format: functional; settings: CAKI-1, 48 h; method in brief: as §1
[18] = system: NCI-H226; test: Growth inhibition of human NCI-H226 cells after 48 hrs by coulter counting analysis; format: functional; settings: NCI-H226, 48 h; method in brief: as §2
[19] = Growth inhibition of human RXF393 cells after 48 hrs by coulter counting analysis; format: functional; settings: RXF 393, 48 h; method in brief: as §2
[20] = system: TK-10; test: Growth inhibition of human TK10 cells after 48 hrs by coulter counting analysis; format: functional; settings: TK-10, 48 h; method in brief: as §3
[21] = system: T47D; test: Growth inhibition of human T47D cells after 48 hrs by coulter counting analysis; format: functional; method in brief: as §2
[22] = system: NCI-H460; test: Growth inhibition of human NCI-H460 cells after 48 hrs by coulter counting analysis; format: functional; settings: NCI-H460, 48 h; method in brief: as §2
[23] = system: MCF7; test: Growth inhibition of human MCF7 cells after 48 hrs by coulter counting analysis; format: functional; settings: MCF7, 48 h; method in brief: as §1
[24] = Growth inhibition of human HOP92 cells after 48 hrs by coulter counting analysis; format: functional; settings: HOP-92, 48 h; method in brief: as §1
[25] = Growth inhibition of human UACC257 cells after 48 hrs by coulter counting analysis; format: functional; settings: UACC-257, 48 h; method in brief: as §3
[26] = Growth inhibition of human OVCAR5 cells after 48 hrs by coulter counting analysis; format: functional; settings: OVCAR-5, 48 h; method in brief: as §2
[27] = Growth inhibition of human OVCAR4 cells after 48 hrs by coulter counting analysis; format: functional; settings: OVCAR-4, 48 h; method in brief: as §2
[28] = Growth inhibition of human NCI-ADR-RES cells after 48 hrs by coulter counting analysis; format: functional; method in brief: as §2
[29] = Growth inhibition of human LOXIMVI cells after 48 hrs by coulter counting analysis; format: functional; settings: LOX IMVI; method in brief: as §1
[30] = system: K562; test: Growth inhibition of human K562 cells after 48 hrs by coulter counting analysis; format: functional; settings: K562, 48 h; method in brief: as §1
[31] = system: M14; test: Growth inhibition of human M14 cells after 48 hrs by coulter counting analysis; format: functional; settings: M14, 48 h; method in brief: as §1
[32] = molecular target: Glycogen synthase kinase-3 beta (Homo sapiens) (UniProt P49841); test: Inhibition of GSK-3beta (unknown origin) at 20 uM after 30 mins by scintillation counting analysis relative to control; method in brief: as §4
[33] = system: ACHN; test: Growth inhibition of human ACHN cells after 48 hrs by coulter counting analysis; format: functional; method in brief: as §1
[34] = system: MDA-MB-435; test: Growth inhibition of human MDA-MB-435 cells after 48 hrs by coulter counting analysis; format: functional; settings: MDA-MB-435, 48 h; method in brief: as §1
[35] = Growth inhibition of human UO31 cells after 48 hrs by coulter counting analysis; format: functional; settings: UO-31, 48 h; method in brief: as §3
[36] = system: SW-620; test: Growth inhibition of human SW620 cells after 48 hrs by coulter counting analysis; format: functional; settings: SW-620, 48 h; method in brief: as §2
[37] = system: SK-OV-3; test: Growth inhibition of human SKOV3 cells after 48 hrs by coulter counting analysis; format: functional; settings: SK-OV-3, 48 h; method in brief: as §2
[38] = system: MDA-MB-231; test: Growth inhibition of human MDA-MB-231 cells after 48 hrs by coulter counting analysis; format: functional; settings: MDA-MB-231, 48 h; method in brief: as §1
[39] = system: RPMI-8226; test: Growth inhibition of human RPMI8226 cells after 48 hrs by coulter counting analysis; format: functional; settings: RPMI-8226, 48 h; method in brief: as §2

Glycogen synthase kinase-3 beta (Homo sapiens), sequence (P49841 whole entry, looked up): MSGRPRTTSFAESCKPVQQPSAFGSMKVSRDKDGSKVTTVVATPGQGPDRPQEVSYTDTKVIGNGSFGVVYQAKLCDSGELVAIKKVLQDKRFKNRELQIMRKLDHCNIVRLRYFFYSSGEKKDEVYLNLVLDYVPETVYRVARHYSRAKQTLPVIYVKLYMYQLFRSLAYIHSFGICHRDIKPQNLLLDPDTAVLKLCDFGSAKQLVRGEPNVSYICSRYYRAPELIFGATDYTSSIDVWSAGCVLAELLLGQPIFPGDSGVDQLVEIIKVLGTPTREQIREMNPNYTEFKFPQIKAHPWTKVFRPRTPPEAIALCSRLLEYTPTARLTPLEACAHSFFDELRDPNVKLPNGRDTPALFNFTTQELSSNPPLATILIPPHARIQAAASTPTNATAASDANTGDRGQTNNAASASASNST

SMILES	GI50 [1]	GI50 [2]	GI50 [3]	GI50 [4]	GI50 [5]	GI50 [8]	GI50 [9]	GI50 [10]	GI50 [11]	GI50 [12]	GI50 [13]	inhibition [14]	GI50 [15]	GI50 [16]	GI50 [17]	GI50 [18]	GI50 [19]	GI50 [20]	GI50 [21]	GI50 [22]	other results
COc1c(C(=O)/C=C/c2ccc(Cl)cc2)c(O)c(Br)c2occc12	4.18 µM	1910 nM	3.49 µM	3.22 µM	3.25 µM	2800 nM	9.86 µM	3.77 µM	3.04 µM	4.07 µM	4.16 µM	15%	3.43 µM	2830 nM	3.35 µM	2840 nM	2370 nM	3.48 µM	3.38 µM	2990 nM	GI50 [6]: 8.24 µM; GI50 [7]: 3.92 µM; GI50 [23]: 2360 nM; GI50 [24]: 1390 nM; GI50 [25]: 4.98 µM; GI50 [26]: 6.04 µM; GI50 [27]: 3.28 µM; GI50 [28]: 3.07 µM; GI50 [29]: 2200 nM; GI50 [30]: 2.88 µM; GI50 [31]: 4.82 µM; inhibition [32]: 30%; GI50 [33]: 5.09 µM; GI50 [34]: 3.05 µM; GI50 [35]: 2590 nM; GI50 [36]: 2.71 µM; GI50 [37]: 1.11 µM; GI50 [38]: 4.33 µM; GI50 [39]: 2780 nM
COc1ccccc1/C=C/C(=O)c1c(O)cc2occc2c1OC	33.7 µM	47400 nM	> 100 µM	18.9 µM	22.4 µM	> 100000 nM	> 100 µM	> 100 µM	26 µM	23.5 µM	> 100 µM	0%	> 100 µM	40400 nM	> 100 µM	25100 nM	14900 nM	21.9 µM	55.9 µM	> 100000 nM	GI50 [6]: 30.8 µM; GI50 [7]: 46 µM; GI50 [23]: 9560 nM; GI50 [24]: 2980 nM; GI50 [25]: > 100 µM; GI50 [26]: > 100 µM; GI50 [27]: > 100 µM; GI50 [28]: 29.6 µM; GI50 [29]: 30100 nM; GI50 [31]: > 100 µM; inhibition [32]: 17%; GI50 [33]: 30 µM; GI50 [34]: 5.69 µM; GI50 [35]: > 100000 nM; GI50 [36]: > 100 µM; GI50 [37]: 21.3 µM; GI50 [38]: 33.1 µM; GI50 [39]: 23500 nM
COc1c2occc2c(OC)c2c(=O)c(CN3CCOCC3)c(/C=C/c3ccc(Cl)cc3)oc12	2.85 µM	2340 nM	2.1 µM	3.05 µM	3 µM	1770 nM	2.17 µM	3.05 µM	1.94 µM	2.63 µM	1.65 µM	6%	2.78 µM	2920 nM	2.45 µM	2790 nM	2360 nM	5.32 µM	4.31 µM	2050 nM	GI50 [23]: 2100 nM; GI50 [24]: 1280 nM; GI50 [25]: 2.35 µM; GI50 [26]: 2.76 µM; GI50 [27]: 2.75 µM; GI50 [28]: 3.12 µM; GI50 [29]: 2180 nM; GI50 [30]: 3.28 µM; GI50 [31]: 2.76 µM; inhibition [32]: 5%; GI50 [33]: 2.47 µM; GI50 [34]: 2.05 µM; GI50 [36]: 3.32 µM; GI50 [37]: 3.56 µM; GI50 [38]: 2.92 µM; GI50 [39]: 1940 nM
